# High-throughput results as filed in PubChem BioAssay.
# CAL PDZ FP-1: inhibitors of human CAL PDZ peptide binding | purified CAL PDZ, TMR-peptide fluorescence polarization, 1 h | actives 0.92% (n = 300,000) | Q9HD26 | inhibition, % at 24.9 µM | AID 602252;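 active means mean inhibition of at least 30% with at least half of replicates also reaching 30%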;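 further: 0% = DMSO neutral control and 100% = excess unlabeled competitor peptide PRC23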
# CAL PDZ FP-2: inhibitors of human CAL PDZ peptide binding; Q9HD26; AID 504414; actives 0.02% (n = 330,000); purified CAL PDZ, TMR-peptide fluorescence polarization, 1 h; inhibition, % at 20 µM;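 active means highest replicate inhibition of at least 40%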;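 further: plate controls were DMSO neutral control wells for no effect and unlabeled competitor peptide control wells for full effect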
#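 Assay system – tagged CAL PDZ protein CerCALP, purified · Timing – 1 h at RT · Compound – single point, 20 µM · Measured by – fluorescence polarization from S- and P-plane intensities, G-factor corrected · Evaluation – inhibition from polarization loss · Probe or stimulus – TMR reporter peptide T*-PRC34 · Buffer or medium – pH 7.4 phosphate-saline buffer, reducing agent, detergent, IgG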
# dFosB act-1: enhances mouse delta FosB homodimer DNA binding | P13346 | purified delta FosB, TAMRA-CDK5 oligo fluorescence polarization; percent of positive-control signal above neutral wells | activation, % at 25 µM | actives 0.99% (n = 340,000);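 active means mean activation above about 17%, with every replicate also reaching it, limit read from the data, passing the limit was not always enough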
# Target sequence (P13346 whole entry, looked up): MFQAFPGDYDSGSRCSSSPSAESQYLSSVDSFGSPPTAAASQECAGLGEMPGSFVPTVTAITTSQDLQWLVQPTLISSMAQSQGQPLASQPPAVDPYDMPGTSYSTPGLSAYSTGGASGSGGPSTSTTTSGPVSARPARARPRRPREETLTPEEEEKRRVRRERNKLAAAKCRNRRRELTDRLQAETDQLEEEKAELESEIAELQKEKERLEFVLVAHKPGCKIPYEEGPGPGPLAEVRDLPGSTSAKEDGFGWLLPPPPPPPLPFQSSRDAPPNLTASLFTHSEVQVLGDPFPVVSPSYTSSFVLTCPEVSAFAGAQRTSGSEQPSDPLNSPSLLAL
# S100A4 MyoIIA: inhibitors of human S100A4 binding to myosin IIA peptide; S100A4/TAMRA-MyoIIA peptide fluorescence polarization; inhibition, % at 10.7 µM; actives 0.14% (n = 360,000); AID 652163;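 active means mean inhibition of at least 70% across replicates, with every replicate also reaching that level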
# Target sequence (P26447 whole entry, looked up): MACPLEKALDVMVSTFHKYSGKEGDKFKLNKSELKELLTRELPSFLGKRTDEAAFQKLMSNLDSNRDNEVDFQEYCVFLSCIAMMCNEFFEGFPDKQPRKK
#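 Material: human S100A4 monomer with TAMRA-labelled myosin IIA peptide; buffer or medium: HEPES pH 7.2 with CaCl2, KCl, NaCl, DTT, Triton; compound dosing: one concentration per compound; schedule: 5 min incubation before reading; benchmarks: neutral control DMSO, positive control TFP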
# C2C12 statin: suppressors of simvastatin-induced myotoxicity in C2C12 myotubes | ATP luminescence, 48 h; scaled: DMSO 0, geranylgeraniol control 100 | actives 0.78% (n = 330,000) | rescue of ATP level, % at 7.49 µM | AID 602340;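 active means mean ATP rescue above about 67%, or every replicate alone reaching that limit, limit read from the data, passing the limit was not always enough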;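 further: myotubes were challenged with 10 µM simvastatin during compound exposure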
# CDK5 p35 inh: CDK5/p35 (human) kinase inhibition | Q00535+Q15078 | Recombinant CDK5/p35, ADP-Glo luminescence, 60 min | inhibition, % at 10 µM | actives 0.01% (n = 330,000);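 active means highest replicate inhibition of at least 50% and at least 75% of replicates reaching 50%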;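 further: plate controls were DMSO neutral control for no effect and GW8510 at 10 µM for full effect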
# dFosB act-2: activators of mouse delta FosB homodimer DNA binding. purified delta FosB, TAMRA-CDK5 oligo fluorescence polarization; normalised: neutral wells 0, positive control 100. shares compounds with dFosB act-1. 2,400 tested, under 10 active. activation, % at 24.9 µM;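 active means highest replicate activation at or above 34% and every replicate reaching that threshold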;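 further: higher polarization means more probe DNA bound by delta FosB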
# * hit, by the source's call; x = no result shown. Hits are enriched below; roughly 2% of the tested compounds scored in any of these assays.
SMILES,CAL PDZ FP-1,CAL PDZ FP-2,dFosB act-1,S100A4 MyoIIA,C2C12 statin,CDK5 p35 inh,dFosB act-2
Cc1cc(C)c2nc(/N=C(\N)NC(=O)Nc3ccccc3)nc(C)c2c1,x,-7,52*,x,x,0,1
COc1ccc(/C=N/NC(=O)c2ccc(-c3ccccc3)cc2)cc1O,2,-3,5,4,x,1,x
O=C(Cn1c(=O)oc2cc(S(=O)(=O)N3CCCC3)ccc21)NC1CCCc2ccccc21 (stereo not given),x,-1,26*,-4,6,0,3
COc1ccc(S(=O)(=O)Nc2ccc3c(c2)CC(=O)N([C@H](C)CO)C[C@H](C)[C@H](CN(C)Cc2ccc(Oc4ccccc4)cc2)O3)cc1,x,x,x,-8,5,x,x
C[C@H](NC(=O)OCc1ccccc1)C(=O)NNC(=O)[C@H](Cc1ccccc1)NC(=O)OC(C)(C)C,-2,0,27*,-9,5,-1,2
CCC(=O)Nc1ccc2c(c1)ncn2C,x,0,-13,3,1,0,x
COc1ccc(C(=O)Nc2ccccc2-c2nnn(CC(N)=O)n2)cc1,7,-3,44*,-8,-2,3,3
Cc1cc(NC(=O)Cn2nnc3sc4c(c3c2=O)CCC(C(C)(C)C)C4)no1 (stereo not given),x,-2,-9,x,-2,-1,x
COc1cc(C(=O)COC(=O)c2c(C)noc2C)cc(OC)c1OC,-9,0,-5,-2,2,0,x
C[C@@H]1CN([C@@H](C)CO)C(=O)c2cc(N(C)C)ccc2O[C@@H]1CN(C)Cc1ccc(C(=O)Nc2ccccc2N)cc1,x,x,x,6,-123,x,x
C/C=C/c1ccc(C2[C@H]3CNC[C@@H]2N3S(=O)(=O)c2ccccc2OC)cc1 (stereo not given in full),x,x,x,-14,x,x,x
CCOC(=O)c1sc(NC(=O)CSc2nc(C)cc(C)c2C#N)c(C#N)c1C,-1,-4,-8,x,-13,1,x
COc1ccc(CNC(=O)CSc2nc3c(oc4ccccc43)c(=O)n2CC2CCCO2)cc1 (stereo not given),2,-2,-6,-3,-7,-2,x
CC(C)CCC(CCN1CCOCC1)c1ccc2c(c1)OCO2 (stereo not given),-1,0,-12,x,-6,0,x
Cc1cc(N2CCN(C(=O)c3ccco3)CC2)n2nc(-c3cccc(Cl)c3)cc2n1,-1,-2,5,x,x,0,x
O=C(c1cccc(S(=O)(=O)N2CCCC2)c1)c1cccc(S(=O)(=O)N2CCCC2)c1,2,-1,6,x,4,1,x
Cc1cccc(N(CC(=O)Nc2ccc(CC#N)cc2)S(C)(=O)=O)c1,1,-2,-8,1,x,-2,x
Cc1ccc(Oc2ncccc2CO)cc1,0,0,-4,-2,8,-1,x
CC1CC(=S)Nc2ccccc2N1C(=O)Nc1ccccc1 (stereo not given),-5,0,-4,7,x,1,x
O=C(COc1ncnc2ccc(Br)cc12)NCc1ccco1,9,-1,22*,2,x,1,-7
C[C@@H]1CN([C@H](C)CO)S(=O)(=O)c2ccc(C#CC3CC3)cc2O[C@H]1CN(C)S(C)(=O)=O,x,x,x,5,-1,x,x
CC(C)(C)C(=O)CSc1nc2ncc(Br)cc2[nH]1,-6,x,-3,x,x,0,x
Cc1ccc(S(=O)(=O)N2CCC(C(=O)N[C@@H](C)C(=O)NC3CCCCC3)CC2)cc1,4,-2,39*,x,-8,-1,7
CNc1c(NS(=O)(=O)c2ccc(Br)cc2)c(=O)oc2ccccc12,2,-1,99*,7,14,-3,0
O=C(CC1Nc2ccccc2NC1=O)NC1CCCCC1 (stereo not given),0,-1,-6,-8,4,-1,x
SMILES,CAL PDZ FP-1,CAL PDZ FP-2,dFosB act-1,S100A4 MyoIIA,C2C12 statin,CDK5 p35 inh,dFosB act-2
O=C(CSc1nc2c([nH]c3ccccc32)c(=O)n1-c1ccc(F)cc1)NCc1ccco1,x,-1,19*,-1,-8,-1,2
Cc1cc(-c2nc3ncccc3o2)ccc1NC(=O)c1ccc([N+](=O)[O-])o1,x,0,-5,3,-16,0,x
C/C(=N\NC(=O)c1nnn(-c2nonc2N)c1-c1ccc2c(c1)OCO2)c1ccc(C)cc1,6,0,32*,0,-30,-1,1
COCCN(C(=O)COC(=O)COc1ccc2ccccc2c1)c1c(N)n(Cc2ccccc2)c(=O)[nH]c1=O,-3,0,19*,-6,-1,0,0
Cc1ccc(C)c(N2CCN(C(=O)CCc3nc(-c4ccccc4F)no3)CC2)c1,-2,-1,-9,-4,-13,-1,x
CN(C)c1nc(NCc2ccccc2)nc(N/N=C/c2cccc(Br)c2)n1,0,-3,57*,5,-6,0,4
CCN(CC)S(=O)(=O)c1ccc2c(c1)nc(CCC(=O)O)n2CC,-2,-2,-1,0,x,-1,x
CCOc1ccc(CCN2C(=S)N([C@@H](CC(C)C)CN3CCCC3CN3C(=S)NC[C@@H]3Cc3ccc(O)cc3)C[C@@H]2CC(C)C)cc1 (stereo not given in full),-3,0,26*,-2,0,0,5
NC(=O)CC(NC(=O)Cc1cccc2ccccc12)c1ccc(NCc2ccc(F)cc2)c([N+](=O)[O-])c1 (stereo not given),-1,-1,32*,19,6,-1,-6
Cc1ccc(NC(=O)Cn2c(=O)c3cccn3c3ccccc32)c(C)c1,-3,-2,46*,5,26,0,6
COc1cc(OC)c(N(C)S(=O)(=O)c2cccc(C(=O)Nc3nnc(C4CC4)s3)c2)cc1Cl,4,-1,63*,-7,2,-1,-7
COc1ccc(C2c3ccc4ccccc4c3Oc3ncn(Cc4ccco4)c(=N)c32)cc1OC (stereo not given),-9,-2,53*,x,-22,0,5
O=C(Cc1ccncc1)Nc1ccc2c(c1)[C@H]1C[C@@H](CC(=O)NC3CCCCC3)O[C@@H](CO)[C@H]1O2,x,x,x,4,-10,x,x
Cc1ccc(-n2c(SCC(=O)Nc3cc(C)on3)nc3c([nH]c4ccccc43)c2=O)cc1,-3,0,26*,-1,-6,0,3
NC(=O)CC(NC(=O)c1ccc(Br)cc1)c1ccc(NC2CCCCC2)c([N+](=O)[O-])c1 (stereo not given),1,1,42*,-1,-3,1,8
